The source of these data is ChEMBL document CHEMBL1152452, “Modifications incorporated in CpG motifs of oligodeoxynucleotides lead to antagonist activity of toll-like receptors 7 and 9” (2009).

Assay [1] relates to Splenocyte. The experiment in a line: Immunostimulatory activity in C57BL/6 mouse splenocytes assessed as induction of IL12 secretion at 2 to 10 ug/ml after 24 hrs by sandwich ELISA. In kind it is functional, cell-based. In outline:
(§1)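 C57BL/6 splenocytes (mice 5–8 weeks) at 5 × 10^6 cells/mL in RPMI complete medium. ODNs dissolved in PBS were added and the cells incubated at 37 °C for 24 h. Supernatant IL-12 or IL-6 was measured by sandwich ELISA. Runs were done two or three times, in duplicate per concentration.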
(In an ELISA, binding on a coated surface is turned into a signal by an enzyme label.)

For assay [2], the target named is T1, Toll-like receptor 9 (Mus musculus) (UniProt Q9EQU3).
T1 sequence (whole entry): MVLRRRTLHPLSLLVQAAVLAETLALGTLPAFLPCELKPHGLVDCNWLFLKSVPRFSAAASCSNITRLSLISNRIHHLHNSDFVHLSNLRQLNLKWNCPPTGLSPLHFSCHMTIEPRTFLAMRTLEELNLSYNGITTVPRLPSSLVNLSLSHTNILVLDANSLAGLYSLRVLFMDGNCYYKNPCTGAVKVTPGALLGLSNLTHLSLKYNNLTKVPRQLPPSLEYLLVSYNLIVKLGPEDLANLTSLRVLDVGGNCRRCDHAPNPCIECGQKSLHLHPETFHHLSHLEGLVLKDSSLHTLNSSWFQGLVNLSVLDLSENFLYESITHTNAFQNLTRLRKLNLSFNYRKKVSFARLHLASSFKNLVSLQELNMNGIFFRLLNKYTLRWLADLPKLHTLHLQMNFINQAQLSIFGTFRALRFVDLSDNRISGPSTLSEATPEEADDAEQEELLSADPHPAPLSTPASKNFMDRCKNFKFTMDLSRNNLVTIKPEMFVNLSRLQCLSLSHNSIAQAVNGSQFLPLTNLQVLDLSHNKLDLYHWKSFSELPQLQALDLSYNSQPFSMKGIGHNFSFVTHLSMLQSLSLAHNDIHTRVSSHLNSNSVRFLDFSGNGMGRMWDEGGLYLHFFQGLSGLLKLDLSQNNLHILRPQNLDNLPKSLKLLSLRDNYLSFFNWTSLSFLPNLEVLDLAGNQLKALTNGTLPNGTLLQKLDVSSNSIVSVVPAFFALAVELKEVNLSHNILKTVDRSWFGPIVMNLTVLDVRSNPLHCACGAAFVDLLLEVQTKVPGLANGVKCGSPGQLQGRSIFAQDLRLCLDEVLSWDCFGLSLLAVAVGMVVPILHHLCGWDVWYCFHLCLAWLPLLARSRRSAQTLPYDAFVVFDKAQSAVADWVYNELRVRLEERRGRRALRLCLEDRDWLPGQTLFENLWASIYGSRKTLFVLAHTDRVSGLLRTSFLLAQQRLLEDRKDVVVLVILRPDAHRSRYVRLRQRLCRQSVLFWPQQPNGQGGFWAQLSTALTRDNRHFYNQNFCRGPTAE
The experiment in a line: Activation of mouse TLR9 expressed in HEK293 cells assessed as NF-kappaB level at 0.3 ug/mL after 18 hrs by reporter gene assay. It counts as cell-based. In short, it runs like this:
(§2)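 HEK293 cells stably expressing mouse TLR9 were transiently transfected with a SEAP reporter for 6 h, then stimulated with ODN at 0.1, 0.3 or 1 μg/mL for 18 h. Reporter expression is given as fold change in NF-κB activity over medium. Representative of two independent experiments.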
(A reporter such as luciferase makes a cellular process visible.)

Assay [3] deals with Splenocyte. As to the kind of experiment: Immunostimulatory activity in C57BL/6 mouse splenocytes assessed as induction of IL6 secretion at 2 to 10 ug/ml after 24 hrs by sandwich ELISA. In kind it is functional, cell-based. In outline:
as §1

Assay [4] concerns the target T1, Toll-like receptor 9 (Mus musculus). As to the kind of experiment: Activation of mouse TLR9 expressed in HEK293 cells assessed as NF-kappaB level at 1 ug/mL after 18 hrs by reporter gene assay. In kind it is cell-based. In short, it runs like this:
as §2

The test system of assay [5] is Mus musculus. The experiment in a line: Immunostimulatory activity in C57BL/6 mouse assessed as inhibition of 5'-CTATCTGACGTTCTCTGT-3'-induced TNFalpha production in serum at 2 mg/kg, sc administered 24 hrs prior to 5'-CTATCTGACGTTCTCTGT-3' challenge measured after 2 hrs by Luminex multiplex assay. It counts as functional, organism-based. The arrangement: dose 2 mg/kg. In short, it runs like this:
(§3)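 C57BL/6 mice received 2 mg/kg ODN sc in one flank. After 24 h, the TLR9 agonist ODN was given at 0.5 mg/kg sc in the opposite flank. Blood was drawn 2 h later and serum cytokines/chemokines were quantified by Luminex multiplex assay. Percent inhibition was taken against the agonist alone. Representative of three experiments.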

The target in assay [6] is T1, Toll-like receptor 9 (Mus musculus). The experiment in a line: Activation of mouse TLR9 expressed in HEK293 cells assessed as NF-kappaB level at 0.1 ug/mL after 18 hrs by reporter gene assay. In kind it is cell-based. In short, it runs like this: as §2
The subject of assay [7] is Mus musculus. The experiment in a line: Immunostimulatory activity in C57BL/6 mouse assessed as inhibition of 5'-CTATCTGACGTTCTCTGT-3'-induced MIP-1alpha production in serum at 2 mg/kg, sc administered 24 hrs prior to 5'-CTATCTGACGTTCTCTGT-3' challenge measured after 2 hrs by Luminex multiplex assay. It counts as functional, organism-based. The arrangement: dose 2 mg/kg. In short, it runs like this:
as §3

The subject of assay [8] is Mus musculus. The experiment in a line: Immunostimulatory activity in C57BL/6 mouse assessed as inhibition of 5'-CTATCTGACGTTCTCTGT-3'-induced IL10 production in serum at 2 mg/kg, sc administered 24 hrs prior to 5'-CTATCTGACGTTCTCTGT-3' challenge measured after 2 hrs by Luminex multiplex assay. It counts as functional, organism-based. The arrangement: dose 2 mg/kg. In short, it runs like this:
as §3

Assay [9] relates to Mus musculus. The experiment in a line: Immunostimulatory activity in C57BL/6 mouse assessed as inhibition of 5'-CTATCTGACGTTCTCTGT-3'-induced MCP1 production in serum at 2 mg/kg, sc administered 24 hrs prior to 5'-CTATCTGACGTTCTCTGT-3' challenge measured after 2 hrs by Luminex multiplex assay. Set-up: dose 2 mg/kg. It counts as functional, organism-based. In outline:
as §3

In assay [10] the test system is Mus musculus. The experiment in a line: Immunostimulatory activity in C57BL/6 mouse assessed as inhibition of 5'-CTATCTGACGTTCTCTGT-3'-induced KC production in serum at 2 mg/kg, sc administered 24 hrs prior to 5'-CTATCTGACGTTCTCTGT-3' challenge measured after 2 hrs by Luminex multiplex assay. In kind it is functional, organism-based. The arrangement: dose 2 mg/kg. In outline: as §3

For assay [11], the system named is J774. The experiment in a line: Activation of NF-kappaB in mouse J774 cells at 2.5 ug/ml after 1 hr by EMSA. It counts as cell-based. In short, it runs like this:
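Murine J774 macrophages in DMEM with 10% FBS and antibiotics, plated at 5×10^6 cells/well. ODNs were given alone or together for 1 h. For inhibition, the agonist ODN at 0.5 μg/mL was co-incubated with the modified ODN at 2.5 μg/mL. Nuclear extracts were resolved by EMSA on native polyacrylamide gels and read by autoradiography.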
In general terms: A gel shift assay detects complexes by their altered migration in electrophoresis.

Assay [12] concerns J774. The experiment in a line: Inhibition of 5'-CTATCTGACGTTCTCTGT-3'-activated NF-kappaB activity in mouse J774 cells at 2.5 ug/ml after 1 hr by EMSA. It counts as cell-based. In outline:
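J774 murine macrophages were grown in DMEM with 10% FBS and antibiotics, plated at 5 × 10^6 cells/well, and co-incubated for 1 h with the agonist ODN (0.5 µg/mL) and test ODN (2.5 µg/mL). Nuclear extracts were prepared and NF-κB binding was analysed by EMSA on native polyacrylamide gels with autoradiography.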

Activity calls are given as the source filed them. The calls are words filed in the database; no cut-off is given here.

On to `Cc1cn([C@H]2C[C@H](OP(=O)(S)OC[C@H]3O[C@@H](n4ccc(N)nc4=O)C[C@@H]3OP(=O)(S)OC[C@H]3O[C@@H](n4cc(C)c(=O)[nH]c4=O)C[C@@H]3OP(=O)(S)OC[C@H]3O[C@@H](n4cc(C)c(=O)[nH]c4=O)C[C@@H]3OP(=O)(S)OC[C@H]3O[C@@H](n4ccc(N)nc4=O)C[C@@H]3OP(=O)(S)OC[C@H]3O[C@@H](n4cc(C)c(=O)[nH]c4=O)C[C@@H]3OP(=O)(S)OC[C@H]3O[C@@H](n4ccc(N)nc4=O)C[C@@H]3OP(=O)(S)OC[C@H]3O[C@@H](n4cc(C)c(=O)[nH]c4=O)C[C@@H]3OP(=O)(S)OC[C@H]3O[C@@H](n4cnc5c(=O)[nH]c(N)nc54)C[C@@H]3OP(=O)(S)OC[C@H]3O[C@@H](n4cc(C)c(=O)[nH]c4=O)C[C@@H]3O)[C@@H](COP(=O)(S)O[C@H]3C[C@H](n4cnc5c(N)ncnc54)O[C@@H]3COP(=O)(S)O[C@H]3C[C@H](n4cnc5c(=O)[nH]c(N)nc54)O[C@@H]3COP(=O)(S)O[C@H]3C[C@H](n4cc(C)c(=O)[nH]c4=O)O[C@@H]3COP(=O)(S)O[C@H]3C[C@H](n4ccc(N)nc4=O)O[C@@H]3COP(=O)(S)O[C@H]3C[C@H](n4cc(C)c(=O)[nH]c4=O)O[C@@H]3COP(=O)(S)O[C@H]3C[C@H](n4cnc5c(N)ncnc54)O[C@@H]3COP(=O)(S)O[C@H]3C[C@H](n4cc(C)c(=O)[nH]c4=O)O[C@@H]3COP(=O)(S)O[C@H]3C[C@H](n4ccc(N)nc4=O)O[C@@H]3CO)O2)c(=O)nc1N` (some centres not stated), for which the outcome in assay [1], in assay [2], in assay [3], in assay [4] and in [6] was inactive. The result in [5], in assay [7], in assay [8], in assay [9] and in [10] was Active.
In the case of `COC1[C@H](n2cnc3c(N)ncnc32)O[C@H](COP(=O)(S)O[C@H]2C(OC)[C@H](n3cnc4c(=O)[nH]c(N)nc43)O[C@@H]2COP(=O)(S)O[C@H]2C[C@H](n3cc(C)c(=O)[nH]c3=O)O[C@@H]2COP(=O)(S)O[C@H]2C[C@H](n3ccc(N)nc3=O)O[C@@H]2COP(=O)(S)O[C@H]2C[C@H](n3cc(C)c(=O)[nH]c3=O)O[C@@H]2COP(=O)(S)O[C@H]2C[C@H](n3cnc4c(N)ncnc43)O[C@@H]2COP(=O)(S)O[C@H]2C[C@H](n3cc(C)c(=O)[nH]c3=O)O[C@@H]2COP(=O)(S)O[C@H]2C[C@H](n3ccc(N)nc3=O)O[C@@H]2CO)[C@H]1OP(=O)(S)OC[C@H]1O[C@@H](n2ccc(N)nc2=O)C[C@@H]1OP(=O)(S)OC[C@H]1O[C@@H](n2ccc(N)nc2=O)C[C@@H]1OP(=O)(S)OC[C@H]1O[C@@H](n2cc(C)c(=O)[nH]c2=O)C[C@@H]1OP(=O)(S)OC[C@H]1O[C@@H](n2cc(C)c(=O)[nH]c2=O)C[C@@H]1OP(=O)(S)OC[C@H]1O[C@@H](n2ccc(N)nc2=O)C[C@@H]1OP(=O)(S)OC[C@H]1O[C@@H](n2cc(C)c(=O)[nH]c2=O)C[C@@H]1OP(=O)(S)OC[C@H]1O[C@@H](n2ccc(N)nc2=O)C[C@@H]1OP(=O)(S)OC[C@H]1O[C@@H](n2cc(C)c(=O)[nH]c2=O)C[C@@H]1OP(=O)(S)OC[C@H]1O[C@@H](n2cnc3c(=O)[nH]c(N)nc32)C[C@@H]1OP(=O)(S)OC[C@H]1O[C@@H](n2cc(C)c(=O)[nH]c2=O)C[C@@H]1O` (some centres not stated), the result in assay [11] and in assay [12] was inactive.
